In ChEMBL document CHEMBL1138117, “Hybrid antibacterials. DNA polymerase-topoisomerase inhibitors” (J Med Chem, 2006):
In brackets after ≈: the same amount, converted by molar mass.

Assays:
Bacillus subtilis = assay: Antibacterial activity against Bacillus subtilis BD54; type: functional
Enterococcus faecium [1] = assay: Antibacterial activity against Enterococcus faecium 19434; type: functional
Staphylococcus aureus [2] = assay: Antibacterial activity against methicillin resistant Staphylococcus aureus MRSA 1094; type: functional
Enterococcus faecalis = assay: Antibacterial activity against Enterococcus faecalis 29212; type: functional
Escherichia coli = assay: Antibacterial activity against Escherichia coli J53; type: functional
Enterococcus faecium [3] = assay: Antibacterial activity against Vancomycin resistant Enterococcus faecium VRE 700802; type: functional
Staphylococcus aureus [4] = assay: Antibacterial activity against Staphylococcus aureus smith; type: functional
Staphylococcus aureus [5] = assay: Antibacterial activity against Staphylococcus aureus 25293; type: functional
[6] = target: DNA polymerase III PolC-type (Bacillus subtilis (strain 168), UniProt P13267); assay: Binding affinity to Bacillus subtilis DNA polymerase3C
Method in brief: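 Homogeneous recombinant B. subtilis pol IIIC was assayed in 96-well format on activated calf thymus DNA. Apparent Ki values were determined in a truncated assay lacking the competitor dGTP.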

Sequence of DNA polymerase III PolC-type (P13267 whole entry, the tested form may be a part): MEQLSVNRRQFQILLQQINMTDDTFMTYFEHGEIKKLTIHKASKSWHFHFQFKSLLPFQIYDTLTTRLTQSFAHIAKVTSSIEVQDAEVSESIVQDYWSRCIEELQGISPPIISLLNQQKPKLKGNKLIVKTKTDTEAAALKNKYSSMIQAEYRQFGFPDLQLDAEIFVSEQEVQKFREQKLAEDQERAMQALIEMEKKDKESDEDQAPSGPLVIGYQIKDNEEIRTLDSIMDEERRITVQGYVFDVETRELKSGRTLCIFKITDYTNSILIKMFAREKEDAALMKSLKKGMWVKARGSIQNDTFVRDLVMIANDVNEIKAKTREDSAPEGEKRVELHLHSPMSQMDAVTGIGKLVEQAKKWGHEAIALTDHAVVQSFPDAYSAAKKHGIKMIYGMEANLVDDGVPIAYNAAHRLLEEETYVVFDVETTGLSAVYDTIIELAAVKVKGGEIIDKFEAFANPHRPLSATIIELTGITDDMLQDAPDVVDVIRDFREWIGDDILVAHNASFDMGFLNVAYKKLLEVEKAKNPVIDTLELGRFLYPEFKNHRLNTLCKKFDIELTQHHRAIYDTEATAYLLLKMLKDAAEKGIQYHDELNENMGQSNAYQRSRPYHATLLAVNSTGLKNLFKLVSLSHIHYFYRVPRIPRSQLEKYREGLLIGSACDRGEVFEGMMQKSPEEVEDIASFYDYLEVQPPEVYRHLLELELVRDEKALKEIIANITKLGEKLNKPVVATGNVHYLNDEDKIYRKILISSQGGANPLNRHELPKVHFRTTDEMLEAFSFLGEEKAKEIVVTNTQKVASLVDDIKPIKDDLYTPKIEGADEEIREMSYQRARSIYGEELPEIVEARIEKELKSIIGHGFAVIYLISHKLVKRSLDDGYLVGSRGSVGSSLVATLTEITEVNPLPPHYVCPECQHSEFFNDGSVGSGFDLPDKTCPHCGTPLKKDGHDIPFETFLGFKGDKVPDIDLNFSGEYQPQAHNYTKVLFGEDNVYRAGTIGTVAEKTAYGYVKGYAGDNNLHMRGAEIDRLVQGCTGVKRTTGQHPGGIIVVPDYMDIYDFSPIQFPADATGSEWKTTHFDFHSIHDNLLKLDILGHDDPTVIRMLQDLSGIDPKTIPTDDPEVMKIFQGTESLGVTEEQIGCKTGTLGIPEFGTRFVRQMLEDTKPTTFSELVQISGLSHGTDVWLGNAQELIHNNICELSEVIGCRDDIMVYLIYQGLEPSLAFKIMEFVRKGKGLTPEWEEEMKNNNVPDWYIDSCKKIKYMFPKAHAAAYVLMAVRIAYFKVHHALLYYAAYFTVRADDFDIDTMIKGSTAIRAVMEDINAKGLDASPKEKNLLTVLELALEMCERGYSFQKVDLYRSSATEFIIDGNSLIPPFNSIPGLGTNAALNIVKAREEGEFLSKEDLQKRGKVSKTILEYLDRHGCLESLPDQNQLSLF

Compound	MIC (Bacillus subtilis)	MIC (Enterococcus faecium [1])	MIC (Staphylococcus aureus [2])	MIC (Enterococcus faecalis)	MIC (Escherichia coli)	MIC (Enterococcus faecium [3])	MIC (Staphylococcus aureus [4])	MIC (Staphylococcus aureus [5])	Ki ([6]; read-out: Ki)	Ki [6]
CCc1cc(Nc2cc(=O)n(CCCCN3CCN(c4nc5c(cc4F)c(=O)c(C(=O)O)cn5CC)CC3)c(=O)[nH]2)ccc1C	0.313 µg/mL (≈ 0.505 µM)	1.25 µg/mL (≈ 2.02 µM)	2.5 µg/mL (≈ 4.03 µM)	1.25 µg/mL (≈ 2.02 µM)	> 40 µg/mL	0.625 µg/mL (≈ 1.01 µM)	–	–	–	–
CCc1cc(Nc2cc(=O)n(CCCCN3CCN(c4cc5c(cc4F)c(=O)c(C(=O)O)cn5CC)CC3)c(=O)[nH]2)ccc1C	0.313 µg/mL (≈ 0.506 µM)	0.625 µg/mL (≈ 1.01 µM)	2.5 µg/mL (≈ 4.04 µM)	0.625 µg/mL (≈ 1.01 µM)	> 40 µg/mL	0.625 µg/mL (≈ 1.01 µM)	1.25 µg/mL (≈ 2.02 µM)	1.25 µg/mL (≈ 2.02 µM)	–	–
CCc1cc(Nc2cc(=O)n(CCCCO)c(=O)[nH]2)ccc1C	1.25 µg/mL (≈ 3.94 µM)	5 µg/mL (≈ 15.8 µM)	5 µg/mL (≈ 15.8 µM)	5 µg/mL (≈ 15.8 µM)	> 40 µg/mL	5 µg/mL (≈ 15.8 µM)	5 µg/mL (≈ 15.8 µM)	5 µg/mL (≈ 15.8 µM)	66 nM	–
CCc1cc(Nc2cc(=O)n(CCCCN3CCN(c4cc5c(cc4F)c(=O)c(C(=O)O)cn5-c4ccc(F)cc4)CC3)c(=O)[nH]2)ccc1C	0.156 µg/mL (≈ 0.228 µM)	1.25 µg/mL (≈ 1.83 µM)	2.5 µg/mL (≈ 3.65 µM)	0.625 µg/mL (≈ 0.913 µM)	> 40 µg/mL	1.25 µg/mL (≈ 1.83 µM)	0.625 µg/mL (≈ 0.913 µM)	1.25 µg/mL (≈ 1.83 µM)	17 nM	–
CCc1cc(Nc2cc(=O)n(CCCCCN3CC4CCCN(c5cc6c(cc5F)c(=O)c(C(=O)O)cn6CC)C4C3)c(=O)[nH]2)ccc1C (stereo not given)	2.5 µg/mL (≈ 3.72 µM)	20 µg/mL (≈ 29.7 µM)	> 80 µg/mL	10 µg/mL (≈ 14.9 µM)	> 80 µg/mL	5 µg/mL (≈ 7.43 µM)	5 µg/mL (≈ 7.43 µM)	10 µg/mL (≈ 14.9 µM)	37 nM	–
CCc1cc(Nc2cc(=O)n(CCCCCN3CC4CCCN(c5cc6c(cc5F)c(=O)c(C(=O)O)cn6C5CC5)C4C3)c(=O)[nH]2)ccc1C (stereo not given)	1.25 µg/mL (≈ 1.83 µM)	> 80 µg/mL	> 80 µg/mL	> 80 µg/mL	> 80 µg/mL	–	1.25 µg/mL (≈ 1.83 µM)	2.5 µg/mL (≈ 3.65 µM)	41 nM	–
O=C(O)c1cn(C2CC2)c2cc(N3CCN(CCCCn4c(=O)cc(Nc5ccccc5)[nH]c4=O)CC3)c(F)cc2c1=O	2.5 µg/mL (≈ 4.25 µM)	> 40 µg/mL	> 40 µg/mL	10 µg/mL (≈ 17 µM)	> 40 µg/mL	40 µg/mL (≈ 68 µM)	2.5 µg/mL (≈ 4.25 µM)	2.5 µg/mL (≈ 4.25 µM)	29000 nM	–
CCc1cc(Nc2cc(=O)n(CCCCN3CCN(c4c(F)cc5c(=O)c(C(=O)O)cn(CC)c5c4F)CC3)c(=O)[nH]2)ccc1C	0.313 µg/mL (≈ 0.492 µM)	1.25 µg/mL (≈ 1.96 µM)	–	1.25 µg/mL (≈ 1.96 µM)	> 40 µg/mL	0.625 µg/mL (≈ 0.982 µM)	–	–	–	–
CCc1cc(Nc2cc(=O)n(CCCCCN3CCN(c4cc5c(cc4F)c(=O)c(C(=O)O)cn5C4CC4)CC3)c(=O)[nH]2)ccc1C	0.313 µg/mL (≈ 0.485 µM)	1.25 µg/mL (≈ 1.94 µM)	2.5 µg/mL (≈ 3.88 µM)	0.625 µg/mL (≈ 0.969 µM)	> 40 µg/mL	1.25 µg/mL (≈ 1.94 µM)	1.25 µg/mL (≈ 1.94 µM)	1.25 µg/mL (≈ 1.94 µM)	19 nM	–
CC(=O)NC[C@H]1CN(c2ccc(N3CCOCC3)c(F)c2)C(=O)O1 [LINEZOLID]	0.625 µg/mL (≈ 1.85 µM)	2.5 µg/mL (≈ 7.41 µM)	1.25 µg/mL (≈ 3.71 µM)	1.25 µg/mL (≈ 3.71 µM)	> 80 µg/mL	1.25 µg/mL (≈ 3.71 µM)	2.5 µg/mL (≈ 7.41 µM)	1.25 µg/mL (≈ 3.71 µM)	–	Not Active
CCc1cc(Nc2cc(=O)n(CCCCN3CCN(c4c(F)cc5c(=O)c(C(=O)O)cn(C6CC6)c5c4Cl)CC3)c(=O)[nH]2)ccc1C	0.078 µg/mL (≈ 0.117 µM)	1.25 µg/mL (≈ 1.88 µM)	1.25 µg/mL (≈ 1.88 µM)	0.625 µg/mL (≈ 0.94 µM)	20 µg/mL (≈ 30.1 µM)	0.625 µg/mL (≈ 0.94 µM)	0.156 µg/mL (≈ 0.235 µM)	0.313 µg/mL (≈ 0.471 µM)	10 nM	–
Cc1ccc(Nc2cc(=O)n(CCCCN3CCN(c4cc5c(cc4F)c(=O)c(C(=O)O)cn5C4CC4)CC3)c(=O)[nH]2)cc1C	0.313 µg/mL (≈ 0.508 µM)	2.5 µg/mL (≈ 4.05 µM)	5 µg/mL (≈ 8.11 µM)	2.5 µg/mL (≈ 4.05 µM)	> 40 µg/mL	1.25 µg/mL (≈ 2.03 µM)	0.625 µg/mL (≈ 1.01 µM)	1.25 µg/mL (≈ 2.03 µM)	–	–
CCn1cc(C(=O)O)c(=O)c2cc(F)c(N3CCNCC3)cc21 [NORFLOXACIN]	0.313 µg/mL (≈ 0.98 µM)	10 µg/mL (≈ 31.3 µM)	40 µg/mL (≈ 125 µM)	2.5 µg/mL (≈ 7.83 µM)	1.25 µg/mL (≈ 3.91 µM)	80 µg/mL (≈ 251 µM)	–	–	–	Not Active
